Published values pooled from the literature.
Target: Tyrosine-protein kinase ITK/TSK (ITK, Homo sapiens, UniProt Q08881)
Tested at: 1 µM
Residues used in one study (Q08881 1-620): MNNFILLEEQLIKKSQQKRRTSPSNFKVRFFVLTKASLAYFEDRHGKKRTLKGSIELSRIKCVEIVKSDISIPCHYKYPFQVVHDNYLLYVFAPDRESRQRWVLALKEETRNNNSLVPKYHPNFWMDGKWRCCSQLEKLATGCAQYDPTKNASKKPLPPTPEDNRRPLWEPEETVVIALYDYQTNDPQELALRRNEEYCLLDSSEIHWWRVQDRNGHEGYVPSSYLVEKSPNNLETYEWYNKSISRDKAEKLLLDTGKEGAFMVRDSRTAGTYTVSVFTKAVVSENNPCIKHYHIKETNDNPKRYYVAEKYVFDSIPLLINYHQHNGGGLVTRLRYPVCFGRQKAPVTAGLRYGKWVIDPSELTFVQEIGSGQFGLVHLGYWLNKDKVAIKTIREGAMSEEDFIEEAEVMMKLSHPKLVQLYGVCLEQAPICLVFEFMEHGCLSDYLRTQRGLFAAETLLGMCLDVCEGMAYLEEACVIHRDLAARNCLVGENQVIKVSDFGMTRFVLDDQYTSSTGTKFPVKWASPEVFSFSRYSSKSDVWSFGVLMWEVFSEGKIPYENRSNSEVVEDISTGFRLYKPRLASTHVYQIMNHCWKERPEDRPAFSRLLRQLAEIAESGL

SMILES	observed	technique	remaining binding [%]
CNC(=O)[C@@H]1CC[C@@H](n2c(-c3ccc4cnccc4c3)nc3ccc(C(=O)NCc4cccc(C(N)=O)c4)cc32)C1	binding	competition with immobilised ligand	99
Cc1cnc(Nc2ccc(C(=O)N3CCC(N4CCCC4)CC3)cc2)nc1-c1cc2ccccc2s1	binding	competition with immobilised ligand	59
COc1cc(-c2cn(C3CCc4c(F)cccc4N(CC(F)(F)F)C3=O)nn2)ccc1-n1cnc(C)c1 (centres unmarked)	cell-free assay	competition with immobilised ligand	100
O=C(NCC1CCOCC1)c1n[nH]cc1NC(=O)c1c(F)cccc1F	binding	competition with immobilised ligand	100
Cc1nccc(COC(=O)N2C[C@@H]3[C@@H](CNC(=O)c4ccc5[nH]nnc5c4)[C@@H]3C2)n1	cell-free assay	competition with immobilised ligand	100
CCN1CCN(Cc2ccc(C(=O)Nc3ccc(C)c(Oc4ccc5c(c4)CC(=O)N5)c3)cc2C(F)(F)F)CC1	binding	competition with immobilised ligand	72
Cc1cnn2ncc(-c3ccnc(N(C)C)n3)c2c1	binding		100
O=C(Nc1cccnn1)N1CC(C/C=C/c2cncc(Oc3ccc(C(F)(F)F)cn3)n2)C1	cell-free assay	competition with immobilised ligand	100
O=C(c1ccc(Nc2ncc(Cl)c(-c3ccc(Cl)s3)n2)cc1)N1CCC(N2CCCC2)CC1	binding	competition with immobilised ligand	29
N[C@H]1CCN(c2nccc(-c3cnn4ncccc34)n2)C1	binding		100
CN1CCN(c2cnc3c(C4CCN(C(=O)c5ccc(OC(F)(F)F)cc5N)CC4)ncnc3c2)CC1	cell-free assay	competition with immobilised ligand	100
CN(C)c1ncc(F)c(-c2cnn3ncccc23)n1	binding		100
O=C(O)[C@H]1[C@H](Cn2nnc3ccccc3c2=O)CC[C@@H]1C(=O)c1ccc(OCCC2CCOCC2)cc1	cell-free assay	competition with immobilised ligand	100
Nc1ncc2c(n1)-c1c([nH]c3ccc(C#CC4CC4)cc13)CCCC2	binding	competition with immobilised ligand	92
CN(CCCC(F)(F)F)c1nccc(-c2cnn3ncccc23)n1	binding		95
CC(=O)C1=C(C)N(c2cccc(C(F)(F)F)c2)C(=O)N[C@@H]1c1ccc(C#N)nc1	cell-free assay	competition with immobilised ligand	90.4
C[C@H]1CCN(c2nccc(-c3cnn4ncccc34)n2)C1	binding		93
COc1cnc(Nc2cccc(S(N)(=O)=O)c2)nc1N1CCN(c2ccccc2)C(=O)C1	binding	competition with immobilised ligand	100
CN(C)c1nccc(-c2cnc3ncccn23)n1	binding		88
O=C(NCCCN1CCOCC1)c1ccc(Nc2nccc(-c3cc4ccccc4s3)n2)cc1	binding	competition with immobilised ligand	100
